Each structure is given as a SMILES string.

Common to all, as to assay type: functional
The test system of one experiment is HL-60. Nature of the experiment: Percent differentiation of human promyelocytic leukemia (HL60) cells at 10e -6M concentration in culture medium. An outline of the steps:
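HL60 cells in RPMI-1640 with 10% FBS, 2 mM L-glutamine and gentamycin were exposed for 4 days to compound at 10⁻⁶ M final, diluted from a DMSO stock, at 1×10^5 cells/mL. Differentiation was scored by NBT reduction: 30 min at 37 °C with 0.2% NBT plus 200 ng/mL PMA. At least 200 cells were counted by light microscopy, blue cells scored as differentiated.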

Experiment [1] relates to P19. Nature of the experiment: Percent aggregation of mouse embryonal carcinoma (P19) cells 10e-6 M concentration in culture medium. The procedure, abridged:
(§1)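 P19 mouse embryonal carcinoma cells grown in α-MEM with 7.5% calf serum, 2.5% fetal calf serum and gentamycin at 37 °C, 5% CO2. Cells trypsinized, replated at 2×10^5 cells/mL, dosed from DMSO stock at 10⁻⁶ M final, redosed with fresh medium after 2 days, diluted 3 days later and counted 2 days after that. Read-out is percent of aggregates with neural outgrowth. Run in triplicate.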

Experiment [2] relates to P19. The experiment can be described thus: percent aggregation of mouse embryonal carcinoma (P19) cells 10e -6M concentration in culture medium. The procedure, abridged:
as §1

Take `CC1(C)CCC(C)(C)c2nc(C(=O)Nc3cccc(C(=O)O)c3)cnc21`: in the experiment with HL-60, the Differentiation is 2%. For the same compound, the Aggregates in the experiment on P19 [1] stood at 1%.
In the case of `CC1(C)CC(C)(C)c2nc(C(=O)Nc3ccc(C(=O)O)c(Cl)c3)cnc21`, in the experiment on HL-60, the Differentiation is given as 67%. In addition, the Aggregates with P19 [1] is 60%.
The like results for `CC1(C)CC(C)(C)c2nc(C(=O)Nc3cccc(C(=O)O)c3)cnc21` were, in that order, 0% and 0%.
`COc1cc(C(=O)O)ccc1NC(=O)c1cnc2c(n1)C(C)(C)CC2(C)C`: the Differentiation with HL-60 worked out at 6%. Also, the Aggregates in the experiment on P19 [1] was found to be 0%.
For `CC1(C)CC(C)(C)c2nc(C(=O)Nc3ccc(C(=O)O)cc3)cnc21`, the Differentiation with HL-60 is on record as 46%. In addition, in the experiment on P19 [1], the Aggregates worked out at 67%.
As to `COc1cc(C(=O)O)ccc1NC(=O)/C=C(C)/C=C/C1=C(C)CCCC1(C)C`, the Differentiation in the experiment on HL-60 was determined as 9%. This compound registered an Aggregates in the experiment on P19 [1] of 2%.
The like results for `COC(=O)c1ccc(NC(=O)c2cnc3c(n2)C(C)(C)CC3(C)C)cc1Cl` were, in that order, 69% and 50%.
In the case of `CC1=C(/C=C/C(C)=C/C(=O)N(C)c2ccc(C(=O)O)cc2)C(C)(C)CCC1`, the Differentiation with HL-60 was found to be 4%. The same compound yielded an Aggregates in the experiment on P19 [1] of 1%.
On to `CC1=C(/C=C/C(C)=C/C(=O)Nc2ccc(C(=O)O)cc2)C(C)(C)CCC1`, for which, in the experiment with HL-60, the Differentiation stood at 79%. Also, the Aggregates with P19 [1] is recorded as 68%.
The compound `COC(=O)c1ccc(N(C)C(=O)c2cnc3c(n2)C(C)(C)CC3(C)C)cc1` had a Differentiation in the experiment with HL-60 of 7%. Besides, the Aggregates in the experiment with P19 [1] came out at 0%.
As to `CN(C(=O)c1cnc2c(n1)C(C)(C)CCC2(C)C)c1ccc(C(=O)O)cc1`, the Differentiation in the experiment with HL-60 is on record as 15%. Besides, the Aggregates in the experiment on P19 [1] is 0%.
In the experiment with HL-60, `COC(=O)c1ccc(Cl)c(NC(=O)c2cnc3c(n2)C(C)(C)CCC3(C)C)c1` yielded a Differentiation of 7%. This compound came in with an Aggregates with P19 [1] of 0%.
In the experiment on HL-60, `COC(=O)c1ccc(NC(=O)c2cnc3c(n2)C(C)(C)CCC3(C)C)cc1Cl` registered a Differentiation of 47%. Also, in the experiment on P19 [1], the Aggregates amounted to 74%.
As to `COC(=O)c1cccc(NC(=O)c2cnc3c(n2)C(C)(C)CC3(C)C)c1`, the Differentiation with HL-60 was 0%. The same compound gave an Aggregates in the experiment with P19 [1] of 2%.
In the same order, the values of `COC(=O)c1ccc(Cl)c(NC(=O)c2cnc3c(n2)C(C)(C)CC3(C)C)c1` are 4% and 0%.
On to `COC(=O)c1cc(NC(=O)c2cnc3c(n2)C(C)(C)CC3(C)C)cc(C(=O)OC)c1`, for which the Differentiation with HL-60 turned out to be 4%. In addition, in the experiment with P19 [1], the Aggregates worked out at 1%.
Regarding `COC(=O)c1ccc(OC)c(NC(=O)c2cnc3c(n2)C(C)(C)CCC3(C)C)c1`, the Differentiation with HL-60 is reported as 0%. The Aggregates with P19 [1] is recorded as 0%.
`COC(=O)c1cccc(NC(=O)c2cnc3c(n2)C(C)(C)CCC3(C)C)c1`: the Differentiation in the experiment with HL-60 is listed as 6%. Further, the Aggregates in the experiment on P19 [1] was determined as 0%.
For `CC1(C)CCC(C)(C)c2nc(C(=O)Oc3ccc(C(=O)O)cc3)cnc21`, in the experiment on HL-60, the Differentiation was 47%. This compound also yielded an Aggregation in the experiment on P19 [2] of 0%.
Turning to `COc1ccc(C(=O)O)cc1NC(=O)c1cnc2c(n1)C(C)(C)CC2(C)C`, the Differentiation in the experiment on HL-60 is reported as 3%. The compound also returned an Aggregates in the experiment on P19 [1] of 0%.
The like results for `COC(=O)c1ccc(NC(=O)c2cnc3c(n2)C(C)(C)CCC3(C)C)cc1` were, in that order, 76% and 75%.
The like results for `COC(=O)c1ccc(NC(=O)c2cnc3c(n2)C(C)(C)CC3(C)C)cc1` were, in that order, 43% and 52%.
Consider `CC1(C)CC(C)(C)c2nc(C(=O)Nc3cc(C(=O)O)cc(C(=O)O)c3)cnc21`, for which the Differentiation in the experiment with HL-60 was found to be 2%. Moreover, in the experiment with P19 [1], the Aggregates turned out to be 2%.
In the experiment with HL-60, `COc1cc(C(=O)O)ccc1NC(=O)c1cnc2c(n1)C(C)(C)CCC2(C)C` gave a Differentiation of 30%. The compound also displayed an Aggregates in the experiment with P19 [1] of 0%.
As to `COC(=O)c1cc(NC(=O)c2cnc3c(n2)C(C)(C)CCC3(C)C)cc(C(=O)OC)c1`, in the experiment on HL-60, the Differentiation stood at 2%. For the same compound, in the experiment on P19 [1], the Aggregates is 0%.
In the experiment on HL-60, `COC(=O)c1ccc(NC(=O)c2cnc3c(n2)C(C)(C)CC3(C)C)c(OC)c1` showed a Differentiation of 13%. In the experiment with P19 [1], this compound came in with an Aggregates of 0%.
On to `COC(=O)c1ccc(OC)c(NC(=O)c2cnc3c(n2)C(C)(C)CC3(C)C)c1`, for which the Differentiation in the experiment with HL-60 came out at 1%. Besides, the Aggregates in the experiment with P19 [1] was determined as 0%.
Take `CC1(C)CCC(C)(C)c2nc(C(=O)Nc3ccc(C(=O)O)cc3)cnc21`: the Differentiation in the experiment on HL-60 is 73%. In addition, in the experiment with P19 [1], the Aggregates was 70%.
The compound `CC1(C)CC(C)(C)c2nc(C(=O)Nc3cc(C(=O)O)ccc3Cl)cnc21` gave a Differentiation in the experiment with HL-60 of 20%. Besides, the Aggregates with P19 [1] turned out to be 2%.
For `CC1=C(/C=C/C(C)=C/C=C/C(C)=C/C(=O)O)C(C)(C)CCC1` [TRETINOIN], the Differentiation in the experiment with HL-60 was 91%. For the same compound, the Aggregation in the experiment with P19 [2] was 86%.

Values taken from ChEMBL document CHEMBL1131054, “Synthesis and structure-activity relationships of 2-pyrazinylcarboxamidobenzoates and beta-ionylideneacetamidobenzoates with retinoidal activity” (1998).
